Measurements collected from several papers.
Compare with care: the assays were run in different laboratories.

For `Cc1cc(C)nc(SCC(=O)c2cccs2)n1`, the EC50 was over 64 µM (Leishmania infantum; parasite growth; mouse Macrophage; intracellular, amastigote).
`C=CC(=O)NC1CCN(c2ncc3ncnc(Nc4ccc(Oc5ccc6c(c5)ncn6C)c(C)c4)c3n2)CC1` gave an EC50 of 0.22 µM (HCC15; cell growth or viability).
The MIC of `Cl.N[C@H]1CCN(c2cc(C(=O)NCC(=O)O)ccc2NC(=O)c2cc(Br)c(Br)[nH]2)C1` is reported as over 32 mg/L (Klebsiella aerogenes; microbial growth, broth dilution; ATCC13408).
`O=C(O)c1cccnc1Nc1cccc(C(F)(F)F)c1` gave a GI50 of over 30 µM (U-87 MG; cell growth or viability, SRB; 48 h).
For `COc1ccc(C(=O)CSc2nc(C)cc(C)c2C#N)cc1`, the EC50 was 25.2 µM (Leishmania infantum; parasite growth; mouse Macrophage; intracellular, amastigote).
`O=C(O)c1ccccc1Nc1cccc(C(F)(F)F)c1` has a GI50 of over 30 µM (U-87 MG; cell growth or viability, SRB; 48 h).
`Cc1[nH]c(C(=O)Nc2ccc(C(=O)NCC(=O)O)cc2N2CCN(C(=O)OC(C)(C)C)CC2)c(Cl)c1Cl` gave an MIC of over 32 mg/L (Klebsiella aerogenes; microbial growth, broth dilution; ATCC13408).
`Cc1cc(C)c(C#N)c(SCC(=O)c2ccccn2)n1` gave an EC50 of 45.5 µM (Leishmania infantum; parasite growth; mouse Macrophage; intracellular, amastigote).
For `CC(=NNC(=O)COc1ccc2c(C)c(Cc3ccccc3)c(=O)oc2c1C)c1ccc(Br)cc1`, the viability was 49.9% (HCT-116; cell growth or viability, MTT; 6.3 µg/mL).
With `C=CC(=O)c1cccnc1Nc1cccc(C(F)(F)F)c1` the GI50 was 7.51 µM (U-87 MG; cell growth or viability, SRB; 48 h).
The EC50 of `Cc1cc(C)c(C#N)c(OCC(=O)c2ccccc2)n1` is reported as over 64 µM (Leishmania infantum; parasite growth; mouse Macrophage; intracellular, amastigote).
The MIC of `Cc1[nH]c(C(=O)Nc2ccc(C(=O)NCC(=O)O)cc2N2CC[C@H](NC(=O)OC(C)(C)C)C2)c(Cl)c1Cl` is reported as over 32 mg/L (Klebsiella aerogenes; microbial growth, broth dilution; ATCC13408).
